# From PubChem
# SUMO1-SIM PPI – modulators of SUMO1 protein-protein interactions, primary screen, biochemical, uHTS. Small ubiquitin-related modifier 1 (Homo sapiens), P63165. SUMO1 binding to a labelled peptide, TR-FRET, 1 h. inhibition, % at 20 µM. 360,000 tested, 0.33% active. AID 602429, 2012; in the data active means inhibition above about 37%
# Scp-1 inhibitor – Scp-1 phosphatase inhibitors, primary screen, biochemical, colorimetric, uHTS; Carboxy-terminal domain RNA polymerase II polypeptide A small phosphatase 1 (Homo …; Recombinant Scp1, phosphopeptide, malachite green phosphate absorbance; inhibition, % at 20 µM; 340,000 tested, 0.88% active; AID 493091, 2011;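 active means inhibition above about 50% at 20 µM, limit read from the data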;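 further: plate controls were DMSO wells with enzyme for no effect and wells lacking enzyme for full effect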
#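 Test system: SCP-1 catalytic domain; Buffer or medium: Acidic Tris acetate buffer with magnesium and detergent; Also added: Phosphorylated 17-residue peptide substrate; Compound: single 20 µM dose, 1% DMSO; Schedule: enzyme reaction 45 min at room temperature, colour 5 min, stabilisation 30 min; Signal: Phosphate-binding colour reagent, absorbance read at 630 nm.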
# HKDC1 inh – HKDC1 hexokinase inhibitors, primary screen, biochemical, fluorescence, uHTS. inhibition, % at 20 µM. 340,000 tested, 0.16% active. recombinant HKDC1, G6PDH/diaphorase resazurin coupled fluorescence. Q2TB90;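 active means inhibition above about 35% when tested at 20 µM, limit read from the data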;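 further: plate controls were DMSO wells with enzyme for no effect and DMSO wells lacking enzyme for full effect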
#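 Test system: recombinant HKDC1 (HK5) hexokinase enzyme, produced in-house; Amount: enzyme 5 µg/mL final; Buffer or medium: Tris pH 8.0 buffer with MgCl2, Tween-20, BSA, BME; Reagent: glucose and ATP substrates; Doses: 20 µM test compound, 1% DMSO; Incubation: 90 min reaction incubation at room temperature, dark; Detection: resorufin fluorescence at 613 nm.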
# LMPTP inh – LMPTP phosphatase inhibitors, primary screen, biochemical, fluorescence intensity, uHTS; Low molecular weight phosphotyrosine protein phosphatase (Homo sapiens), P24666; recombinant LMPTP-A, OMFP fluorogenic substrate; inhibition, % at 20 µM; 360,000 tested, 0.22% active;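 active means compounds that cut the enzyme signal by at least half of the control window in the single-dose screen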;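 further: plate controls were DMSO wells with enzyme plus substrate for no effect and substrate without enzyme for full effect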
#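 Test system: LMPTP-A phosphatase enzyme; input: 0.625 nM LMPTP-A final; reagent: OMFP substrate, 400 µM final; compound dosing: 20 µM single dose, 3% DMSO; incubation: 50 min dark incubation at room temperature; measured by: endpoint fluorescence intensity from OMFP dephosphorylation; measure: % inhibition relative to no-enzyme and uninhibited control wells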
# STEP block – STEP phosphatase inhibitors, primary screen, biochemical, fluorescence intensity, uHTS; Tyrosine-protein phosphatase non-receptor type 5 (Homo sapiens), P54829; recombinant STEP, OMFP fluorogenic substrate; inhibition, % at 20 µM; 360,000 tested, 0.25% active; AID 588621, 2011;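 active means inhibition at 20 µM, scaled per plate between control wells, above about 37%, limit read from the data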;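 further: 0% = DMSO with enzyme and substrate and 100% = substrate only without enzyme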
#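 Assay system: isolated STEP enzyme / Timing: 20 min at room temperature, dark / Doses: 20 µM, 1% DMSO / Technique: fluorescence intensity, excitation 480 nm, emission 540 nm / Reagent: fluorogenic phosphatase substrate OMFP at 25 µM final / Measure: percent inhibition scaled to no-enzyme and uninhibited-enzyme controls, plate-pattern corrected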
# DNMT1 block – human DNMT1 methyltransferase inhibitors, primary screen, biochemical, molecular beacon, fluorescence, HinP1I cleavage, uHTS. DNA (cytosine-5)-methyltransferase 1 (Homo sapiens), P26358. inhibition (reported as % activation of signal), % at 10 µM. 360,000 tested, 0.83% active; in the data active means inhibition above about 50%
# STEP conf – STEP phosphatase inhibitor hit confirmation, biochemical, fluorescence intensity, single concentration; recombinant STEP, OMFP fluorogenic substrate; shares compounds with STEP block; 520 tested, 32% active; inhibition, % at 20 µM; call rule not given here;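 further: 0% = enzyme with substrate plus DMSO and 100% = substrate without enzyme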
# * = called active by the depositor; · = not tested or not shown. Shown are actives, neighbours in structure and some others; about 1.8% of the full set was active somewhere.
SMILES,SUMO1-SIM PPI,Scp-1 inhibitor,HKDC1 inh,LMPTP inh,STEP block,DNMT1 block,STEP conf
C#CCOCCOCCOCCNc1nc(N2CCN(C(=O)CCCCCCCCCCNC(=O)Cn3cc(C[C@@H](C)O)nn3)CC2)nc(N2CCN(C(=O)CCCCCCCCCCNC(=O)[C@H](CCCCN)n3cc(CCCC(=O)O)nn3)CC2)n1,-1.2,16.9,-8.1,-8.2,4.8,-52.2,·
Cc1ccc(NC(=O)C(c2ccccc2)N2CCN(CC(=O)N3CCOCC3)CC2)cc1Cl (centres undefined),-0.2,48.5,0.5,7.0,46.3*,23.4,-9.7
CCC(CC)c1nnc(NC(=O)c2cc(C(=O)OC)cc([N+](=O)[O-])c2)s1,-16.6,-9.0,-9.0,1.5,97.4*,7.1,69.1*
COc1ccccc1NS(=O)(=O)c1cc(NC(=S)NCCN2CCOCC2)ccc1N1CCOCC1,2.6,-5.5,-7.1,0.2,90.7*,0.0,69.4*
Cc1sc2nc(CSC(C)C(=O)Nc3ccc(Cl)cn3)[nH]c(=O)c2c1C (centres undefined),5.9,2.3,-1.8,-1.8,78.6*,2.4,59.6*
COc1ccc(NC(=S)NCCCN2CCCC2)cc1Cl,-7.0,-16.9,-3.9,-1.9,89.9*,0.4,41.2*
CCN(C1=NS(=O)(=O)c2ccccc21)N(CC)S(=O)(=O)c1ccc(C)cc1,0.8,-8.0,-4.8,0.8,72.9*,-4.8,4.1
C[C@@H]1CCCCCCCCC(=O)OCCN(C(=O)OC(C)(C)C)[C@H](C)CCCCCCCCC(=O)OCCN(C(=O)OC(C)(C)C)[C@H](C)CCCCCCCCC(=O)OCCN1C(=O)OC(C)(C)C,·,-8.5,-5.3,·,·,·,·
Cc1ccc(N=C2NC(=O)/C(=C/c3cccnc3)S2)cc1C,-6.9,37.9,5.3,9.6,45.3*,0.1,15.3
CN1CCN(C2=NC(=O)/C(=C/c3ccccc3OS(=O)(=O)c3ccccc3)S2)CC1,-25.4,-6.2,-2.6,-1.8,46.6*,-3.0,22.5
CCn1c(=O)c(C(=O)NCc2ccc(F)cc2)c(O)c2ccccc21,5.1,-10.4,-2.3,3.0,1.8,-3.3,·
Cc1cc(N2CCN(C(=O)c3ccco3)CC2)c2ccccc2n1,-0.1,-18.7,0.8,7.2,71.1*,0.2,-0.5
Cc1ccc(NC(=S)NCC2CCN(C(C)c3ccccc3)C2)cc1 (centres undefined),0.1,-10.4,-2.3,0.6,47.1*,0.1,9.8
COCCn1c(-c2ccc(OC)cc2)nc2ccccc21,-0.3,-10.5,-1.7,1.0,0.2,-0.7,·
C#CCOCCOCCOCCNc1nc(N2CCN(C(=O)CCCCCCCCCCNC(=O)[C@H](CO)n3cc(CCCSC)nn3)CC2)nc(N2CCN(C(=O)CCCCCCCCCCNC(=O)[C@H](CCCCN)n3cc(CCO)nn3)CC2)n1,-141.1,11.4,-14.5,-1.8,1.0,-39.8,·
COCCNC(=O)C1CCCN(Cc2cccc(C#N)c2)CC1 (centres undefined),-1.5,·,·,-2.4,-1.1,2.4,·
Cc1cc(C(=O)O)ccc1-n1c(C)cc(C=C2C(=O)c3ccccc3C2=O)c1C,0.2,6.5,1.8,4.0,5.7,10.1,·
COc1cc(/C=C2/SC(=S)N(CC(=O)O)C2=O)ccc1OCC(=O)Nc1ccc(C)c(C)c1,10.6,·,·,-0.7,90.7*,0.6,56.2*
COc1ccc(COc2ccsc2C(=O)Nc2ccc(Cl)c(Cl)c2)cc1,0.4,42.1,-2.4,21.3,54.6*,46.7,13.6
S=C(Nc1ccccc1Cl)NC1CCC(NC(=S)Nc2ccccc2Cl)CC1 (centres undefined),2.3,-5.2,-7.9,-2.5,43.6*,19.6,3.7
O=C(Nc1cccc2ccccc12)c1ccc([N+](=O)[O-])cc1,-27.2,-10.3,-6.6,-0.4,-1.4,-1.0,·
Nc1nc(N)c2ncn(C3C=CC(CO)C3)c2n1 (centres undefined),6.8,·,·,-0.9,2.1,-2.9,·
O=C(NCc1ccccc1)C(CCc1ccccc1)n1c(=O)c(-c2ccccc2)nc2ccccc21 (centres undefined),2.3,·,·,3.3,·,·,·
CCCC(=O)Nc1ccc2oc(-c3ccncc3)nc2c1,2.9,-13.1,-5.4,5.0,0.5,-5.8,·
Cc1csc(=O)n1CCC(=O)OCC(=O)NNC(=O)c1ccc(Cl)cc1,2.6,4.4,-3.1,0.4,48.8*,-3.7,1.5
SMILES,SUMO1-SIM PPI,Scp-1 inhibitor,HKDC1 inh,LMPTP inh,STEP block,DNMT1 block,STEP conf
CCn1c(/C=C/Nc2ccccc2)[n+](CC)c2ccc(Cl)cc21,-0.7,11.4,-15.1,-1.4,-6.2,3.1,·
CC(C)Oc1cccc(C(=O)Nc2nnc([C@H]3C[C@H](O)[C@@H](CO)O3)s2)c1,1.0,·,·,-0.3,-0.9,2.9,·
COc1ccccc1NC(=O)CCCCCN1C(=O)c2cccc([N+](=O)[O-])c2C1=O,-35.3,-4.7,-4.8,0.3,-0.1,-0.8,·
Cc1ccc(C(=S)N2CCN(Cc3ccccc3)CC2)cc1,-4.4,1.6,4.6,0.9,86.9*,2.0,33.6
COc1cc(NC(=O)Cn2c([N+](=O)[O-])cnc2C)c(OC)cc1Cl,-5.7,-4.7,0.5,-1.1,-1.0,-2.7,·
COC(=O)Cn1c2[n+](c3ccccc31)CC(O)CS2 (centres undefined),0.9,-7.6,-1.4,-2.6,0.5,1.3,·
COc1ccc(/C=C(/C#N)C(=O)Nc2ccccc2C)cc1C(=O)O,-6.3,-2.7,10.3,-1.0,-1.3,-3.3,·
CC1(C)Cc2c(sc(NC(=O)C(=O)NCCCN3CCOCC3)c2C(N)=O)CO1,-5.4,-4.0,7.5,-2.2,40.4*,1.4,13.3
COc1ccc(OCC(=O)Nc2ccc3oc(-c4ccncc4)nc3c2)cc1,-0.6,34.2,-7.8,3.7,48.6*,-1.8,10.5
COc1ccccc1NC(=O)c1ccc(N)cc1,0.7,-9.8,-6.9,0.0,0.0,-4.1,·
C(=N\Nc1nccc(-c2cccnc2)n1)/c1ccccc1,-13.1,-7.0,0.1,0.9,-3.2,-3.0,·
